Each structure is given as a SMILES string. Converted amounts (≈) assume the structure as drawn. The source made the active and inactive calls. The rule behind the calls is not given here.

Here are results for 8 compounds from ChEMBL document CHEMBL3352189 (J Med Chem, 2014).

One series has as its target Cytochrome P450 2C19 (Homo sapiens, UniProt P33261). In words: Inhibition of human CYP2C19 at 10 uM. The format is ADME. The settings on record: 10 µM.
Series [1] relates to Venezuelan equine encephalitis virus. In words: Antiviral activity against Venezuelan equine encephalitis virus TC83 infected in Vero 76 cells assessed as reduction in virus-induced cytopathic effect after 2 days by Celltiter-Glo reagent based assay. The format is functional, organism-based. Particulars: TC83, Vero 76, 48 h.
The nature of series [2]: Cytotoxicity against african green monkey Vero 76 cells after 3 days by Celltiter-Glo reagent based assay. The series is classed as cell-based. The settings on record: chlorocebus sabaeus, vero 76, 72 h. The method, boiled down:
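Vero 76 cells were seeded overnight at 12 000/well and given an 8-point 2-fold compound series (20 mM DMSO stock) in EMEM/10% FBS with no virus. Viability was read by CellTiter-Glo after 3 days relative to untreated cells. Run in duplicate; CC50 from a four-parameter logistic or sigmoidal fit.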

The subject of series [3] is Venezuelan equine encephalitis virus. In words: Antiviral activity against Venezuelan equine encephalitis virus V3526 infected in Vero 76 cells assessed as reduction in virus-induced cytopathic effect after 2 days by Celltiter-Glo reagent based assay. The format is functional, organism-based. The settings on record: V3526, Vero 76, 48 h. A general note: Cytopathic effects are the visible damage that an infection or toxin causes in cultured cells.

The test system is the same in series [4]. Kind of series: Antiviral activity against Venezuelan equine encephalitis virus TrD infected in Vero 76 cells assessed as reduction in virus-induced cytopathic effect after 2 days by Celltiter-Glo reagent based assay. The format is functional, organism-based. Particulars: Vero 76, 48 h.
The test system is the same in series [5]. Kind of series: Antiviral activity against Venezuelan equine encephalitis virus TC83 infected in Vero 76 cells assessed as reduction in viral titer at 1 uM by crystal violet staining based microplaque assay relative to untreated control. The series is classed as functional.
Series [6] shares this test system. Kind of series: Antiviral activity against Venezuelan equine encephalitis virus TrD infected in Vero 76 cells assessed as reduction in viral titer at 5 uM by crystal violet staining based microplaque assay relative to untreated control. The series is classed as functional, organism-based.
A short description of series [7]: Aqueous solubility in PBS buffer. The series is classed as physicochemical. The method, boiled down: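 Solubility measured in 1× PBS at pH 7.4.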
Series [8] in a line: Permeability at pH 7.4 by PAMPA assay. The format is ADME. In general terms: PAMPA measures passive passage across an artificial lipid membrane.
Series [9] in a line: Selectivity index, ratio of CC50 for african green monkey Vero 76 cells to EC50 for Venezuelan equine encephalitis virus TC83. The series is classed as toxicity, cell-based. Particulars: read-out: Ratio CC50/EC50.
The subject of series [10] is Venezuelan equine encephalitis virus. In words: Antiviral activity against Venezuelan equine encephalitis virus TrD infected in Vero 76 cells assessed as reduction in viral titer at 1 uM by crystal violet staining based microplaque assay relative to untreated control. The format is functional.
The test system is the same in series [11]. Kind of series: Antiviral activity against Venezuelan equine encephalitis virus TrD infected in Vero 76 cells assessed as reduction in viral titer at 0.5 uM by crystal violet staining based microplaque assay relative to untreated control. The series is classed as functional, organism-based.
Series [12] shares this test system. In words: Antiviral activity against Venezuelan equine encephalitis virus TC83 infected in Vero 76 cells assessed as reduction in viral titer by crystal violet staining based microplaque assay relative to untreated control. The format is functional, organism-based. Particulars: TC83, Vero 76.
A further series concerns the target CYP2D6 (Homo sapiens, UniProt P10635). In words: Inhibition of human CYP2D6 at 10 uM. The series is classed as ADME.

Cytochrome P450 2C19, sequence (P33261 whole entry): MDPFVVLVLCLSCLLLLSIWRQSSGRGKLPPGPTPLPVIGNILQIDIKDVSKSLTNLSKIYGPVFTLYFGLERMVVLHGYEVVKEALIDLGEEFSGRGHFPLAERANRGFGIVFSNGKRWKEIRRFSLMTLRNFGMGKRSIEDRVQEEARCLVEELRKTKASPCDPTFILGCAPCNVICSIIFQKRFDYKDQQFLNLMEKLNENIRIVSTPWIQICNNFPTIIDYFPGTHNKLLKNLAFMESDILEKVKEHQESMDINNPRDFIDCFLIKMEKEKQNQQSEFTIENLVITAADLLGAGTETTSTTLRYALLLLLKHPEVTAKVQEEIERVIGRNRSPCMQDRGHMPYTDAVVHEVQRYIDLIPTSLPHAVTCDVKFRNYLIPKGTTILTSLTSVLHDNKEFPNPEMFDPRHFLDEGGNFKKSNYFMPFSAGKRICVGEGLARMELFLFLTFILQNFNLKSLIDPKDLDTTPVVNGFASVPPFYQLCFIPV
CYP2D6, sequence (P10635 whole entry): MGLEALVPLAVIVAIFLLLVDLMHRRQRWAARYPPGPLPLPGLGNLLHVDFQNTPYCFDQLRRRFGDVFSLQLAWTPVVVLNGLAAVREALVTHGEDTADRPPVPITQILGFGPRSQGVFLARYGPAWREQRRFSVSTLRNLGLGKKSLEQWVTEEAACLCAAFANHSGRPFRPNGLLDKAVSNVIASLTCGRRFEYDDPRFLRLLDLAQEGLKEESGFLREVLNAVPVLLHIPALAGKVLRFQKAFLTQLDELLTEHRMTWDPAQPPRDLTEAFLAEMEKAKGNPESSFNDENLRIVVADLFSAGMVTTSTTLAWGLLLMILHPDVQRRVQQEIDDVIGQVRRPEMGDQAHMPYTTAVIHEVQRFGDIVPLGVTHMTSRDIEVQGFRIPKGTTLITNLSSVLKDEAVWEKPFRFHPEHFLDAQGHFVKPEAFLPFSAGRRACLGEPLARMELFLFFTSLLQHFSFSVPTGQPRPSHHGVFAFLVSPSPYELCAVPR

For `Cc1c(OCC(F)(F)F)ccnc1C[S+]([O-])c1nc2ccccc2[nH]1` (stereo not given) [LANSOPRAZOLE], the “inhibition (INH)” value on Cytochrome P450 2C19 came out at 86%.

In general, EC50 refers to the concentration needed to bring the measured effect to its halfway point. Usually CC50 stands for the concentration at which the toxic effect on the cells reaches its halfway point. One may read the inhibition as the relative decrease from the control value, in per cent. As usually defined, the solubility is the concentration that dissolves in the medium under given conditions. Consider `CCN1CCN(Cc2nc3ccc([N+](=O)[O-])cc3c(=O)n2-c2ccccc2F)CC1`, for which the EC50 in series [1] was found to be 800 nM; in series [3] it was 300 nM; in series [4], 600 nM. Moreover, the CC50 in [2] was over 50000 nM. Also, the “fold change (FC)” value in series [5] worked out at 3. Moreover, in [6], the inhibition entry was “Active”. The solubility in series [7] was over 122 µg/mL.

The compound `Cn1c(=O)c2[nH]cnc2n(C)c1=O.O` [THEOPHYLLINE] gave a permeability in series [8] of 0.32 ×10⁻⁶ cm/s.

Consider `COc1ccc(NC(=O)c2cc([N+](=O)[O-])ccc2/N=C2\CN(C)CCN2C)cc1`, for which the EC50 in [1] came out at 40 nM; in [3], 20 nM; in [4], 50 nM; in series [12], 170 nM. Further, in [2], the CC50 was over 50000 nM. In series [9], the selectivity ratio is over 1250. In addition, the “fold change (FC)” value in series [5] was 16000000. Also, the inhibition entry in series [6], in series [10] and in series [11] was “Active” throughout. In series [7], the solubility amounted to 105.6 µg/mL (≈ 266 µM).

Regarding `C=C[C@H]1C[N@@]2CC[C@H]1C[C@@H]2[C@@H](O)c1ccnc2ccc(OC)cc12` [QUINIDINE], at CYP2D6, testing at 10 µM gave an inhibition of 88%.

Take `CN1CCN(C)/C(=N/c2cc([N+](=O)[O-])ccc2C(=O)Nc2ccccc2)C1`: in series [1], the EC50 turned out to be 8400 nM. The CC50 in series [2] is over 50000 nM. Also, in [9], the selectivity ratio was over 6.

As to `O=c1c2cc([N+](=O)[O-])ccc2nc(C2CCNCC2)n1-c1ccccc1`, in series [1], the half-maximal effective concentration (EC50) is 3600 nM. Also, the 50% cytotoxic concentration (CC50) in series [2] was over 50000 nM. Besides, the selectivity ratio in series [9] was over 13.9.

For the compound `CN1CCN(C)/C(=N/c2cc(Cl)c(C#N)cc2C(=O)Nc2ccccc2)C1`, the EC50 in series [1] was determined as 100 nM. In [2], this compound showed a CC50 of over 50000 nM. The selectivity ratio in series [9] was over 500.
